Each block holds one compound with its values, some of them ahead of it.
How the values were obtained:
[1] = target: T1, Interleukin-1 receptor-associated kinase 4 (Homo sapiens) (UniProt Q9NWZ3); test: Inhibition of human recombinant IRAK4 at 500 nM related to control ULK1
T1 sequence (whole entry): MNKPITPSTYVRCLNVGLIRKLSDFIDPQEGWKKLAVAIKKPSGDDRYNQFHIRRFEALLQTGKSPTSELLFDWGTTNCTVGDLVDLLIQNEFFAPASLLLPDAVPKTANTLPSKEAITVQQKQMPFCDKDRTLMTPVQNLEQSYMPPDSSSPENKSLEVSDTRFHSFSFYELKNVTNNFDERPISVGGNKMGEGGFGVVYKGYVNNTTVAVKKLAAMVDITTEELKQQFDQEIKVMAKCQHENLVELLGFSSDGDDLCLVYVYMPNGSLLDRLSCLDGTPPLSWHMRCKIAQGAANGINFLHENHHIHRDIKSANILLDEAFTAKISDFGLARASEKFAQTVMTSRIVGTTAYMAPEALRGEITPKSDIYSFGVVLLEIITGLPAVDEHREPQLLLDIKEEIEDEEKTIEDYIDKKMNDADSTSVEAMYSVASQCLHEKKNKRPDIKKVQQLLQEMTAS

[2] = target: 5'-AMP-activated protein kinase catalytic subunit alpha-1 (Homo sapiens) (UniProt Q13131); test: Inhibition of human recombinant AMPKa1 at 15 nM in presence of ATP by radiometric assay relative to control
Method in brief: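 Panel of 327 recombinant human kinases, each assayed in vitro by radiometric activity assay in duplicate at a single inhibitor concentration per compound, chosen with reference to its ULK1 inhibition. Activity remaining was expressed as percent of vehicle control, and percent inhibition was calculated as 100 minus percent activity remaining.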

[3] = target: T2, Serine/threonine-protein kinase Nek3 (Homo sapiens) (UniProt P51956); test: Inhibition of human recombinant NEK3 at 15 nM in presence of ATP by radiometric assay relative to control
T2 sequence (whole entry): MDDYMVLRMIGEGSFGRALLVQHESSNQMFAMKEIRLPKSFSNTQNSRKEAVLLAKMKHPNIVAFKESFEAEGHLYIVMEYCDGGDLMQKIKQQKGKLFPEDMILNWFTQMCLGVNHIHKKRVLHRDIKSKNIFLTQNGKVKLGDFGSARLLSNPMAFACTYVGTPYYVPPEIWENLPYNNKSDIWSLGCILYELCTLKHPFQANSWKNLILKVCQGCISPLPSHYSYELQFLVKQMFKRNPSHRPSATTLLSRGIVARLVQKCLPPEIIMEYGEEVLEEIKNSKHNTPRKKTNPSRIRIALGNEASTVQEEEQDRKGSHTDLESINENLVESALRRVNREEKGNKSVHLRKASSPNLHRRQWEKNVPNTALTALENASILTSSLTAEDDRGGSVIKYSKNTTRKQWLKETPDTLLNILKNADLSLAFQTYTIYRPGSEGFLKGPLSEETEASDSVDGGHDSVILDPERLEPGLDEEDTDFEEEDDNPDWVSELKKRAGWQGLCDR

[4] = target: Cyclin-dependent kinase 13 (Homo sapiens) (UniProt Q14004); test: Inhibition of human recombinant CHED at 15 nM related to control ULK1
[5] = target: T3, Serine/threonine-protein kinase 17A (Homo sapiens) (UniProt Q9UEE5); test: Inhibition of human recombinant DRAK1 at 15 nM related to control ULK1
T3 sequence (whole entry): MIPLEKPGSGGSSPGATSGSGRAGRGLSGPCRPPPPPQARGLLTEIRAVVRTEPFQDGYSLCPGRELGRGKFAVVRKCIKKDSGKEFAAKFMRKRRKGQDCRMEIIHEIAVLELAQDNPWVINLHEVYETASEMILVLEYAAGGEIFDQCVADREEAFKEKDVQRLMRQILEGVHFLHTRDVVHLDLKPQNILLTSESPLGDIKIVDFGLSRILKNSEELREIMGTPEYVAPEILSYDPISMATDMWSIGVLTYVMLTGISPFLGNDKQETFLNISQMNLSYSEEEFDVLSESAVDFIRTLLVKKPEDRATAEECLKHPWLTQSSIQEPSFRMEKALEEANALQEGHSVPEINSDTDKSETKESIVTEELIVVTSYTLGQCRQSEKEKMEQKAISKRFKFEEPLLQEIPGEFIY

[6] = target: BDNF/NT-3 growth factors receptor (Homo sapiens) (UniProt Q16620); test: Inhibition of human recombinant TRKB at 15 nM related to control ULK1
[7] = target: 3-phosphoinositide-dependent protein kinase 1 (Homo sapiens) (UniProt O15530); test: Inhibition of human recombinant PDK1 at 15 nM in presence of ATP by radiometric assay relative to control
[8] = target: Calcium/calmodulin-dependent protein kinase type 1G (Homo sapiens) (UniProt Q96NX5); test: Inhibition of human recombinant CaMK1g at 40 nM in presence of ATP by radiometric assay relative to control
[9] = target: T4, NUAK family SNF1-like kinase 2 (Homo sapiens) (UniProt Q9H093); test: Inhibition of human recombinant NuaK2 at 40 nM in presence of ATP by radiometric assay relative to control
T4 sequence (whole entry): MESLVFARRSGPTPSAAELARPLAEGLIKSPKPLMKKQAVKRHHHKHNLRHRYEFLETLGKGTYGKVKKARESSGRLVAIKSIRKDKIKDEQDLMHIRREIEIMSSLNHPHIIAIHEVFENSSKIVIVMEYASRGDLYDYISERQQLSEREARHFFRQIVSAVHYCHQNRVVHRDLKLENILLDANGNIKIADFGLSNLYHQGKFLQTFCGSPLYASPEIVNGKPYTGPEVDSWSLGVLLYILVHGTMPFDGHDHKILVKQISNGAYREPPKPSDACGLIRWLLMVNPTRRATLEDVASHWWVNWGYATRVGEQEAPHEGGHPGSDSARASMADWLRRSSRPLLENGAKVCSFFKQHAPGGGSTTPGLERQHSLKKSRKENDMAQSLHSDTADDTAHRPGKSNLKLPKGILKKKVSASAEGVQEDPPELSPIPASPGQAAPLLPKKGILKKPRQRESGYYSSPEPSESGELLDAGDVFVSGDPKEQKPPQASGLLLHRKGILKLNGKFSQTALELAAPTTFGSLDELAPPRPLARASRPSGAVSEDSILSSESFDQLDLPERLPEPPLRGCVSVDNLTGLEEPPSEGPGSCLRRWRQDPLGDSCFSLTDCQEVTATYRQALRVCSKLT

[10] = target: RAC-alpha serine/threonine-protein kinase (Homo sapiens) (UniProt P31749); test: Inhibition of human recombinant AKT1 at 40 nM related to control ULK1
Method in brief: (§1)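 Radiometric activity assays in a panel of 327 human recombinant kinases, each run in duplicate at one inhibitor concentration. Activity remaining is expressed as percent of vehicle control, and percent inhibition is calculated as 100% minus percent activity remaining.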

[11] = target: RAC-gamma serine/threonine-protein kinase (Homo sapiens) (UniProt Q9Y243); test: Inhibition of human recombinant AKT3 at 40 nM related to control ULK1; method in brief: as §1
RAC-gamma serine/threonine-protein kinase (Homo sapiens), sequence (Q9Y243 whole entry): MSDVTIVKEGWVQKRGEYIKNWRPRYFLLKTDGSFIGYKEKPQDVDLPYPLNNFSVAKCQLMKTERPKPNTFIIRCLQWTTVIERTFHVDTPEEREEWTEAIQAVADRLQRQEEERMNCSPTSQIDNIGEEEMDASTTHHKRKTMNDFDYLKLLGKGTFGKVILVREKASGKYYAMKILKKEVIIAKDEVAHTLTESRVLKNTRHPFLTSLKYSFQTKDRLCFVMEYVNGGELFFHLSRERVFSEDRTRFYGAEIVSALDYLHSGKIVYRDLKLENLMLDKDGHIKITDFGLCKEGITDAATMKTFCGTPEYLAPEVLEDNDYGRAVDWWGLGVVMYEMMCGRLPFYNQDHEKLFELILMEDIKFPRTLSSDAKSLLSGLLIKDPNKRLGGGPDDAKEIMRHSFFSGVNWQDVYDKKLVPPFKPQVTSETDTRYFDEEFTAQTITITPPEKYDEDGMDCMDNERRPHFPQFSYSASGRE

5'-AMP-activated protein kinase catalytic subunit alpha-1 (Homo sapiens), sequence (Q13131 whole entry, looked up): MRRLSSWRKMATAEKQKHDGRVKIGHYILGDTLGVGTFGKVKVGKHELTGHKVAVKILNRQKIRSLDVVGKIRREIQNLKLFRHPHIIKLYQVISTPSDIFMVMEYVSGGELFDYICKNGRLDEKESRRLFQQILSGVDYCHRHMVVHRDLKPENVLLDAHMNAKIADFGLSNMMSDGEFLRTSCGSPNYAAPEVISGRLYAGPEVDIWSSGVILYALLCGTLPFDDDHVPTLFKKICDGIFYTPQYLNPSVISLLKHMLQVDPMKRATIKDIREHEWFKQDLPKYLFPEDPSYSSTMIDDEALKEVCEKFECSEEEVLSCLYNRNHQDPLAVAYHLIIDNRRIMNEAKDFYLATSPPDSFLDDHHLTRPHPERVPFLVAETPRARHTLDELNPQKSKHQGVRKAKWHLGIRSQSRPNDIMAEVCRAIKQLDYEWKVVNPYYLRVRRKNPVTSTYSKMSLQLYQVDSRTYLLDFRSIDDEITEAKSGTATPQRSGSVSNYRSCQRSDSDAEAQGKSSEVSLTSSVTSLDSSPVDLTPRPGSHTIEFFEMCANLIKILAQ
Cyclin-dependent kinase 13 (Homo sapiens), sequence (Q14004 whole entry, looked up): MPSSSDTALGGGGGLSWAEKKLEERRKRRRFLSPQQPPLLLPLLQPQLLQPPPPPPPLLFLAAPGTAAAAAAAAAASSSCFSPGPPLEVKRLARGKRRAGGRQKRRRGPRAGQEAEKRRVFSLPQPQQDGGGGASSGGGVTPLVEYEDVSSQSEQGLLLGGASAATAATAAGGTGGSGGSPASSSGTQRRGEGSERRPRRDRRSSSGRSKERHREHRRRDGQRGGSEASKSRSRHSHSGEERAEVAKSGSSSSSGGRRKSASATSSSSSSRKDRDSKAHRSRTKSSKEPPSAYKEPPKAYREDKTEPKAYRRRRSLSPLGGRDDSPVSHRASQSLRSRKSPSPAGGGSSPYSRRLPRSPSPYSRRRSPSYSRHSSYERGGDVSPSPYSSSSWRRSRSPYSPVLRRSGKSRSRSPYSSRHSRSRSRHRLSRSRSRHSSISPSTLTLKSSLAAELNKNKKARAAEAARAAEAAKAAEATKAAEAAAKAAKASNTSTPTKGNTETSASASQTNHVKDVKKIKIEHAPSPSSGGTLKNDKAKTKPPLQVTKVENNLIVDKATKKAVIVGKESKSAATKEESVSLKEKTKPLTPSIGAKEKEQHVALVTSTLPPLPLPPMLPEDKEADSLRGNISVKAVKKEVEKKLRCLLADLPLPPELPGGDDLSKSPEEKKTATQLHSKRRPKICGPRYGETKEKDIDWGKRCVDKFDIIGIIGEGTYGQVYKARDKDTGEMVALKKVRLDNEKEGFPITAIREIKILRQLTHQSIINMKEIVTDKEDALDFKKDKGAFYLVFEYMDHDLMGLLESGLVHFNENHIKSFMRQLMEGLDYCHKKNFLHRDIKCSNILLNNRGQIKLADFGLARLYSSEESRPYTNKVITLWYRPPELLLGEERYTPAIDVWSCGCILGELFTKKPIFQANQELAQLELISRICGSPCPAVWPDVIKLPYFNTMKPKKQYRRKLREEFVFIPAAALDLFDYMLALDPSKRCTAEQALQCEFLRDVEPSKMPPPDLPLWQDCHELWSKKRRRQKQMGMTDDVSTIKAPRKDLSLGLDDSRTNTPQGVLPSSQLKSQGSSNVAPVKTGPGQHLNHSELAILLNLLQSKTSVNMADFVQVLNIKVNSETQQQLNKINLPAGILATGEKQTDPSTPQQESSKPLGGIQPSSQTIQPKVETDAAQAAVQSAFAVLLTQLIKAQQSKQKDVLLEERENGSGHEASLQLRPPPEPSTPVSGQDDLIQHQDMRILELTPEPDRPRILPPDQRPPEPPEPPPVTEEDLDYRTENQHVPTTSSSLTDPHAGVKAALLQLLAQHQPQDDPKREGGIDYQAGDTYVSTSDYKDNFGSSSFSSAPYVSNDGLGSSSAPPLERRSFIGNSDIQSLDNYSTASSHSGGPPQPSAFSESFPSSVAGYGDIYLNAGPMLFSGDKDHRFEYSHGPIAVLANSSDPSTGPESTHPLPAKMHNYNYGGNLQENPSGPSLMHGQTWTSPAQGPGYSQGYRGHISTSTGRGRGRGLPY
Calcium/calmodulin-dependent protein kinase type 1G (Homo sapiens), sequence (Q96NX5 whole entry): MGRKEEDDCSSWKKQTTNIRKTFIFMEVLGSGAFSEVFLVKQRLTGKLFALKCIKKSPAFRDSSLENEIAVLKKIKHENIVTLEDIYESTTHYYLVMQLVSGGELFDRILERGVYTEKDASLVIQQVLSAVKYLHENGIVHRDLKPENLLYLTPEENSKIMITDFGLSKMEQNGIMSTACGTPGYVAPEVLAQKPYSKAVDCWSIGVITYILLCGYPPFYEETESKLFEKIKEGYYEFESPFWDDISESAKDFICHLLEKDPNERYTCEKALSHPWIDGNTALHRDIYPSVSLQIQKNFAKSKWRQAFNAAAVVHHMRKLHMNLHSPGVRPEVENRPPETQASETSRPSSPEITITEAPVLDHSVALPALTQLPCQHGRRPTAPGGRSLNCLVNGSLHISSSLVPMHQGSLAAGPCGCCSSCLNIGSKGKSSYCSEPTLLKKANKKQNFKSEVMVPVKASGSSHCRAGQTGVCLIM
3-phosphoinositide-dependent protein kinase 1 (Homo sapiens), sequence (O15530 whole entry, looked up): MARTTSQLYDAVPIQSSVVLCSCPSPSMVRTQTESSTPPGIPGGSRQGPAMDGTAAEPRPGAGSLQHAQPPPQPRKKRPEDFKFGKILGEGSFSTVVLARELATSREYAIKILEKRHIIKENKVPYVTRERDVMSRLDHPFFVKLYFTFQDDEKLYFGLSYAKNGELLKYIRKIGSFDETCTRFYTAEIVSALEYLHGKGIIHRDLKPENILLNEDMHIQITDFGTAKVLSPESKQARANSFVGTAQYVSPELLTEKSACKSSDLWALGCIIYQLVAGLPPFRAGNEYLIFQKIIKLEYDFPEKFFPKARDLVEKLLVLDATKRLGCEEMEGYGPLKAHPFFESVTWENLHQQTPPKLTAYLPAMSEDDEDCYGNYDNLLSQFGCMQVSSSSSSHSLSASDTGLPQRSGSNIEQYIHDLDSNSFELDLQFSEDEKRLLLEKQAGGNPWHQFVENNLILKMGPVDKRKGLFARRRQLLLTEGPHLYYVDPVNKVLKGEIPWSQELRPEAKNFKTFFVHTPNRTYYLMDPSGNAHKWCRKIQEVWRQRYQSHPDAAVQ
BDNF/NT-3 growth factors receptor (Homo sapiens), sequence (Q16620 32-822 limits assumed): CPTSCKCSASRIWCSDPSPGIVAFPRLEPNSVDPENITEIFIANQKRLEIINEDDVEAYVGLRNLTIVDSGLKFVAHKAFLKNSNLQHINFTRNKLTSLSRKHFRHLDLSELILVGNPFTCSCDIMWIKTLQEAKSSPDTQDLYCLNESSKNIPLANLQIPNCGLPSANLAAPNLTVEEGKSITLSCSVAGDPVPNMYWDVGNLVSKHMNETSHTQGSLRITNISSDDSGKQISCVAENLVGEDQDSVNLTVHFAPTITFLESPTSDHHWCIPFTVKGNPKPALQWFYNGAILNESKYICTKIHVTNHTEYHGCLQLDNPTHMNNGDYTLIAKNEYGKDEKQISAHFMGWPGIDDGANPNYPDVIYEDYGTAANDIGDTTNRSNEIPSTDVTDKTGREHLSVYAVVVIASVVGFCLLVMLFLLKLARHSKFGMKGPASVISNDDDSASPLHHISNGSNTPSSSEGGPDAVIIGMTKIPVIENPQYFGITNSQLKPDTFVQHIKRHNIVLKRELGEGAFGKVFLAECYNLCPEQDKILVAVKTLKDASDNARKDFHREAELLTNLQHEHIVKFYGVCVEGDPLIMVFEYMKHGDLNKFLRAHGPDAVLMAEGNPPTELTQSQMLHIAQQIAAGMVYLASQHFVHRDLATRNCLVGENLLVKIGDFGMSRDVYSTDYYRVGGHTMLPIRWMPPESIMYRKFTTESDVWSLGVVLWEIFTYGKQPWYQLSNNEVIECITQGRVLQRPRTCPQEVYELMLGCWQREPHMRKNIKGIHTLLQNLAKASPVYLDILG
RAC-alpha serine/threonine-protein kinase (Homo sapiens), sequence (P31749 whole entry): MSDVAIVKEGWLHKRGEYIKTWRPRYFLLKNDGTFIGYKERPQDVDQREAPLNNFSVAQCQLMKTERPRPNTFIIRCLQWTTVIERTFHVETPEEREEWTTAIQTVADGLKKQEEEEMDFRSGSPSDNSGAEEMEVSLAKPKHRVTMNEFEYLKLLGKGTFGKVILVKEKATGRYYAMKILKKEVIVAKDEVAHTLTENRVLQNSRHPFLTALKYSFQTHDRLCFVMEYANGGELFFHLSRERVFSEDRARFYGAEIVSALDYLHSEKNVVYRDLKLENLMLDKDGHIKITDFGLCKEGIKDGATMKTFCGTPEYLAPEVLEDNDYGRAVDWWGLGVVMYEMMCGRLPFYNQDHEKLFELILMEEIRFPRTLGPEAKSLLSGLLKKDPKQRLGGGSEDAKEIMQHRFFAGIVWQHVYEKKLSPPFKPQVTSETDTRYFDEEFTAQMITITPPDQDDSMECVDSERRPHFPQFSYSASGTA

fold change (FC) [1]: 0.08
Structure (SMILES): CNC(=O)c1ccccc1Oc1nc(Nc2cc(OC)c(OC)c(OC)c2)ncc1Br

inhibition [2]: 58%
inhibition [3]: 1%
fold change (FC) [4]: 0
fold change (FC) [5]: 0.81
fold change (FC) [6]: 0
inhibition [7]: 6%
Structure (SMILES): CC(C)[C@H](NC(=O)c1cc(-c2cnn3cc(-c4ccc(OCCN5CCCCC5)cc4)cnc23)cs1)C(F)(F)F

inhibition [8]: 0%
inhibition [9]: 3%
fold change (FC) [10]: 0
fold change (FC) [11]: 0.03
Structure (SMILES): O=C(N[C@@H](C1CC1)C(F)(F)F)c1cc(-c2cnn3cc(-c4ccc(F)cc4)cnc23)cs1

Source: ChEMBL document CHEMBL5653631, “A Potent and Selective ULK1 Inhibitor Suppresses Autophagy and Sensitizes Cancer Cells to Nutrient Stress” (iScience, 2018)
